Common to all, as to format: functional
In experiment [1] the test system is 6C3HED. Description: Inhibition of tumor growth of 6C3HED lymphosarcoma tumor cell line in mice at a dose of 150 mg/kg given orally(daily x 8). Particulars: Mus musculus, po. An outline of the steps: (§1)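 C3H mice received subcutaneous 1-2 mm 6C3HED lymphosarcoma fragments, which grew for 1 day before treatment. The agent was suspended in 2.5% emulphor and given by oral gavage once daily on days 2-9. On day 10, intact tumors were measured by calipers to estimate tumor weight. Percent inhibition was taken from treated versus untreated control tumor weights, mostly with 10 mice per group.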

Experiment [2] relates to 6C3HED. Description: Inhibition of tumor growth of 6C3HED lymphosarcoma tumor cell line in mice at a dose of 300 mg/kg given orally (daily x 8). Particulars: Mus musculus, route oral. An outline of the steps: as §1
For another experiment, the system named is Mus musculus. Description: Lethal dose against C3H mouse with subcutaneously implanted 6C3HED lymphosarcoma. Particulars: sc. An outline of the steps: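 C3H mice bearing subcutaneously implanted 6C3HED lymphosarcoma fragments (1-2 mm), grown 1 day before treatment. Compound suspended in 2.5% emulphor and given po by gavage daily × 8 (days 2-9). Deaths from drug toxicity were recorded to give the lethal dose.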

Another experiment has as its system CX-1. Description: Inhibition of tumor growth of CX-1 cell line at 600 mg/kg. Particulars: Homo sapiens.
Experiment [3] relates to 6C3HED. Description: Inhibition of tumor growth of 6C3HED lymphosarcoma tumor cell line in mice at a dose of 200 mg/kg given orally(daily x 8). Particulars: Mus musculus, po. A digest of the protocol: as §1

As a reminder, the inhibition in vivo is the relative decrease from the control value, in per cent. Lower therefore signals a response near the control. As usually defined, the LD50 is the dose at which mortality reaches 50%. Higher therefore signals a less toxic substance.

For the compound `CC(C)c1ccc(S(=O)(=O)NC(=O)Nc2ccc(Cl)cc2)s1`, the inhibition in vivo at 150 mg/kg with 6C3HED [1] is 42%. In addition, in the experiment on 6C3HED [2], the inhibition in vivo at 300 mg/kg was determined as 63%.
In the experiment on Mus musculus, `COc1ccc(S(=O)(=O)NC(=O)Nc2ccc(Cl)cc2)s1` showed an LD50 of 450 mg/kg. In addition, at 600 mg/kg the inhibition in vivo in the experiment with CX-1 was 62%. This compound showed an inhibition in vivo at 150 mg/kg with 6C3HED [1] of 93%. The compound also showed an inhibition in vivo at 300 mg/kg in the experiment with 6C3HED [2] of 100%.
Consider `O=C(Nc1ccc(Cl)cc1)NS(=O)(=O)c1scc2c1CCCC2`, for which, in the experiment with 6C3HED [1], 150 mg/kg produced 0% inhibition in vivo. The compound further showed an inhibition in vivo at 300 mg/kg in the experiment on 6C3HED [2] of 15%.
As for `CCc1ccc(S(=O)(=O)NC(=O)Nc2ccc(Cl)cc2)[nH]1`, the inhibition in vivo at 300 mg/kg with 6C3HED [2] worked out at 56%.
`CSc1ccc(S(=O)(=O)NC(=O)Nc2ccc(Cl)cc2)s1` displayed an inhibition in vivo at 150 mg/kg with 6C3HED [1] of 29%. In the experiment with 6C3HED [2], this compound came in with an inhibition in vivo at 300 mg/kg of 62%.
In turn, `CCc1ccc(S(=O)(=O)NC(=O)Nc2ccc(Cl)cc2)o1` gave an inhibition in vivo at 150 mg/kg in the experiment on 6C3HED [1] of 57%. This compound returned an inhibition in vivo at 300 mg/kg in the experiment on 6C3HED [2] of 80%.
On the same counts, the results for `CC(C)(C)c1ccc(S(=O)(=O)NC(=O)Nc2ccc(Cl)cc2)s1` are 7% and 10%.
On the same counts, the results for `CCOc1ccc(S(=O)(=O)NC(=O)Nc2ccc(Cl)cc2)s1` are 69% and 96%.
The compound `COc1csc(S(=O)(=O)NC(=O)Nc2ccc(Cl)cc2)c1` showed an inhibition in vivo at 150 mg/kg with 6C3HED [1] of 36%. Also, the inhibition in vivo at 300 mg/kg in the experiment with 6C3HED [2] was determined as 69%.
As for `CCc1csc(S(=O)(=O)NC(=O)Nc2ccc(Cl)cc2)c1`, the inhibition in vivo at 150 mg/kg in the experiment with 6C3HED [1] worked out at 55%. The compound further had an inhibition in vivo at 300 mg/kg in the experiment on 6C3HED [2] of 93%.
`O=C(Nc1ccc(Cl)c(Cl)c1)NS(=O)(=O)c1cc2c(s1)CCCC2` had an inhibition in vivo at 200 mg/kg in the experiment on 6C3HED [3] of 44%.
`CCc1ccsc1S(=O)(=O)NC(=O)Nc1ccc(Cl)cc1` showed an inhibition in vivo at 150 mg/kg in the experiment on 6C3HED [1] of 21%. The compound also registered an inhibition in vivo at 300 mg/kg in the experiment with 6C3HED [2] of 25%.
The corresponding values for `O=C(Nc1ccc(Cl)cc1)NS(=O)(=O)c1scc2c1CCC2` are 36% and 51%.
The corresponding values for `Cc1cc(S(=O)(=O)NC(=O)Nc2ccc(Cl)cc2)sc1C` are 42% and 73%.
On the same counts, the results for `CCc1sc(S(=O)(=O)NC(=O)Nc2ccc(Cl)cc2)cc1C` are 26% and 58%.
In the experiment with 6C3HED [1], `CCCc1ccc(S(=O)(=O)NC(=O)Nc2ccc(Cl)cc2)s1` displayed an inhibition in vivo at 150 mg/kg of 38%. In the experiment on 6C3HED [2], the inhibition in vivo at 300 mg/kg worked out at 39%.
In the experiment with 6C3HED [1], `CCc1ccc(S(=O)(=O)NC(=O)Nc2ccc(Cl)cc2)s1` gave an inhibition in vivo at 150 mg/kg of 57%. Further, at 300 mg/kg the inhibition in vivo in the experiment with 6C3HED [2] was 89%.
`Cc1ccc(S(=O)(=O)NC(=O)Nc2ccc(Cl)c(Cl)c2)s1` came in with an inhibition in vivo at 150 mg/kg with 6C3HED [1] of 24%. In the experiment on 6C3HED [2], this compound displayed an inhibition in vivo at 300 mg/kg of 61%.
On the same counts, the results for `O=C(Nc1ccc(Cl)cc1)NS(=O)(=O)c1cc(Br)c(Br)s1` are 25% and 52%.
On the same counts, the results for `O=C(Nc1ccc(Cl)cc1)NS(=O)(=O)c1cc2c(s1)CCC2` are 16% and 16%.
`O=C(Nc1ccc(Cl)cc1)NS(=O)(=O)c1ccc(Cl)s1` had an inhibition in vivo at 150 mg/kg with 6C3HED [1] of 58%. In the experiment with 6C3HED [2], this compound displayed an inhibition in vivo at 300 mg/kg of 89%.
Turning to `O=C(Nc1ccc(Cl)cc1)NS(=O)(=O)c1cccs1`, testing at 150 mg/kg in the experiment on 6C3HED [1] gave an inhibition in vivo of 16%. This compound came in with an inhibition in vivo at 300 mg/kg with 6C3HED [2] of 66%.
As to `CCCOc1ccc(S(=O)(=O)NC(=O)Nc2ccc(Cl)cc2)s1`, at 150 mg/kg the inhibition in vivo with 6C3HED [1] was 44%. This compound also returned an inhibition in vivo at 300 mg/kg in the experiment on 6C3HED [2] of 63%.
The corresponding values for `Cc1ccsc1S(=O)(=O)NC(=O)Nc1ccc(Cl)cc1` are 17% and 62%.

Source of the values: ChEMBL document CHEMBL1125518, “Sulfonylureas: a new class of cancer chemotherapeutic agents” (1992).
